# Hits are enriched below; roughly 2.9% of the tested compounds scored in any of these assays.
# TRPC6 activator: activators of mouse TRPC6 channel | Q61143 | HEK293-TRPC6 membrane potential dye fluorescence; hits give high values | 310,000 compounds, 0.13% hits | B-score at 10 µM;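 active = B-score of the integrated fluorescence ratio above library mean plus 3 SD, and starting fluorescence ratio within library mean plus 5 SD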;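 also: higher score means more depolarization so channel activation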
# Target sequence (Q61143 whole entry, looked up): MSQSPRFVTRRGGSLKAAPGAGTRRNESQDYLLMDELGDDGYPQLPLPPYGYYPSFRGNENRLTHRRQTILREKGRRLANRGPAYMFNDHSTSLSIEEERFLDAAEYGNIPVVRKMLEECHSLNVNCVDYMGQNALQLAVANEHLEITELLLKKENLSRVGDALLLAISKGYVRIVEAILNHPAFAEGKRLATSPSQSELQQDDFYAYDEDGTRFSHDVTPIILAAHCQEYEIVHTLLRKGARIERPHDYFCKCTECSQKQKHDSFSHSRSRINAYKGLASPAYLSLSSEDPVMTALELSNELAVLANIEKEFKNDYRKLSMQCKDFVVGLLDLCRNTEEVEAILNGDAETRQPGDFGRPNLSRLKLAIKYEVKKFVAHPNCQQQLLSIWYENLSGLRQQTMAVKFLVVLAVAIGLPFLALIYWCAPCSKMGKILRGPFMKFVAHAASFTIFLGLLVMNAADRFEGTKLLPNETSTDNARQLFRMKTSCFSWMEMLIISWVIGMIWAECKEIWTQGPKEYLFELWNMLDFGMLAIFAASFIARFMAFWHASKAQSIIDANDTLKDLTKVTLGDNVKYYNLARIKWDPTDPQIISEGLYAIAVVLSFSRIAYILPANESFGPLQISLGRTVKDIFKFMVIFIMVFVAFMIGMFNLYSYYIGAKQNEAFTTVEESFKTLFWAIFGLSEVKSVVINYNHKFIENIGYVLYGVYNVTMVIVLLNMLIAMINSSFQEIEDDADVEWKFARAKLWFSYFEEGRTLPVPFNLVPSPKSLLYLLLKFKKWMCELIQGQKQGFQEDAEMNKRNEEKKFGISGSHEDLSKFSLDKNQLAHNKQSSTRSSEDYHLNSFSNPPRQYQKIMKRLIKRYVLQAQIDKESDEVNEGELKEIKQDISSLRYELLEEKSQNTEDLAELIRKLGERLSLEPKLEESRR
# Kir21 block: inhibitors of mouse Kir2.1 inward-rectifier potassium channel | P35561 | 310,000 compounds, 0.85% hits | AID 1672 | B-score at 10 µM | HEK293-Kir2.1, FluxOR thallium flux fluorescence; hits give low values;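 active = fluorescence ratio B-score at or below minus 3 SD of library scores, with starting-brightness B-score within 2 SD, cut at about -4.2 in these data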;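 also: channel flux triggered by added potassium and thallium sulfate stimulus; B-score of peak minus minimum fluorescence over baseline after thallium stimulus; more negative B-score means stronger Kir2.1 block with less thallium influx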
# TRPC4 agonist: opens the mouse TRPC4 cation channel. B-score at 10 µM. HEK293 TRPC4beta/mu-opioid, Fluo4 calcium fluorescence; hits give high values. AID 2237. 310,000 compounds, 0.49% hits. Q9QUQ5;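 active = B-score above 5 SD of library B-scores, and initial fluorescence ratio not above library mean plus 5 SD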;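 also: positive B-score marks a calcium rise read as TRPC4 activation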
#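 Assay system: HEK293 stable line with TRPC4beta plus mu-opioid receptor. Times: dye 45 min RT, read 110 s. Measured by: kinetic Fluo4 calcium fluorescence. Measure: B score of integrated ratio. Controls: assay buffer as low control, maximal DAMGO as high control.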
# TRPC4 PAM: allosterically enhances the mouse TRPC4 cation channel; B-score at 10 µM; HEK293 TRPC4beta/mu-opioid, DAMGO EC20, Fluo-4 Ca2+ flux; hits give high values; 310,000 compounds, 0.42% hits;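 active = B-score of calcium response area above 5 SD of library B-scores, with initial fluorescence ratio within 5 SD of library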;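 also: B-score of integrated fluorescence ratio over time as area under calcium response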
# TRPC6 inhibitor: inhibitors of mouse TRPC6 channel; Q61143; HEK293-TRPC6, membrane potential dye, ACh-evoked depolarization; hits give low values; B-score at 10 µM; 310,000 compounds, 1.1% hits; AID 2553;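 active = B-score under library mean minus 3 SD, initial fluorescence not abnormally high, positive integrated signal ratio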;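 also: B-score derived from integrated fluorescence ratio over the kinetic read; more negative B-score means stronger inhibition of depolarization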
# TRPC4 inh: inhibitors of mouse TRPC4 channel | HEK293 TRPC4beta/mu-opioid, DAMGO-evoked Fluo4 calcium flux; hits give low values | B-score at 10 µM | 300,000 compounds, 0.39% hits;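 active = B-score over 3 SD under the library average, no early fluorescence shift, positive overall ratio signal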
#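 Material: HEK293 cells with stable TRPC4beta plus mu-opioid receptor expression; probe or stimulus: DAMGO in two steps, submaximal then maximal; technique: Fluo4 calcium fluorescence by kinetic imaging, 5 s 1 Hz baseline; measure: integrated fluorescence ratio relative to baseline, converted to per-well B score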
# TRPC4 sel inh 2: second check of whether TRPC6 inhibitors also affect mouse TRPC4 | 920 compounds, 42% hits | shares compounds with TRPC6 inhibitor | inhibition, % at 10 µM | AID 2776 | HEK293 TRPC4/MOR, membrane potential dye fluorescence; channel activated by saturating DAMGO dose;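 active = compounds whose fluorescence signal differed from control wells by over 3 SD, either direction, in both duplicate plates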
# TRPC4 spec: mouse TRPC4 off-target activity of TRPC6 inhibitors. shares compounds with TRPC6 inhibitor. HEK293 TRPC4/mu-opioid, membrane potential fluorescence. activity change, negative = inhibition, % at 10 µM. 920 compounds, 61% hits;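 active = rise or fall in signal beyond 3 SD of buffer-only wells in both replicate plates, either sign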;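 also: integrated kinetic ratio of fluorescence range over baseline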
# HEK293 MPD ctr 2-1: parental HEK293 nonspecific activity of TRPC6 inhibitors, second screen. parental HEK293 membrane potential dye fluorescence; maximal acetylcholine challenge after compound addition. signal change vs control, % at 10 µM. AID 2779. 920 compounds, 31% hits. shares compounds with TRPC6 inhibitor;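 active = membrane potential signal moving either way by over 3 SD of the maximum-effect control, in both duplicate plates, meaning non-specific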
# HEK293 MPD ctr-1: parental HEK293 nonspecific activity of TRPC6 inhibitors; AID 2780; shares compounds with TRPC6 inhibitor; membrane potential signal change, % at 10 µM; parental HEK293 membrane potential dye fluorescence; 920 compounds, 60% hits;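 active = membrane potential signal shifting up or down by more than 3 SD of buffer-only wells, on both duplicate plates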
# HEK293 MPD ctr-2: counter-screen for TRPC6 modulators: effect in parental HEK293 cells | shares compounds with TRPC6 inhibitor | 2,400 compounds, 51% hits | membrane potential signal change, % at 10 µM | membrane potential dye fluorescence;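 active = membrane potential signal moves up or down beyond 5 SD from buffer-only wells, on both duplicate plates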
# HEK293 MPD ctr 2-2: second counter-screen for TRPC6 modulators: effect in parental HEK293 cells. shares compounds with TRPC6 inhibitor. membrane potential dye fluorescence; after compound, maximal acetylcholine stimulation. inhibition, % at 10 µM. 2,400 compounds, 14% hits. AID 488926;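 active = membrane potential signal drops by more than 5 SD from the mean control signal, in both duplicate plates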;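 also: plate controls were acetylcholine ECmax control wells for no effect and buffer only wells for full effect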
# TRPC4/MOR mod: selectivity of TRPC6 modulators against mouse TRPC4; shares compounds with TRPC6 inhibitor; HEK293 TRPC4/mu-opioid, membrane potential fluorescence; percent change from control (negative = decrease, positive = increase), % at 10 µM; 2,400 compounds, 69% hits;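 active = membrane potential signal moved up or down beyond 5 SD of buffer control wells, in both duplicate plates, actives on both sides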;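 also: plate controls were assay buffer wells for no effect and DAMGO maximal-effect wells for full effect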
# TRPC4 ctr inh 2: second selectivity test of TRPC6 modulators against mouse TRPC4; shares compounds with TRPC6 inhibitor; HEK293 TRPC4/mu-opioid, membrane potential dye fluorescence; stimulated with maximal-effect DAMGO; inhibition, % at 10 µM; 2,400 compounds, 55% hits; AID 488928;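 active = drop in membrane potential signal beyond 5 SD of the control wells in both duplicate plates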;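 also: TRPC4 counter screen for TRPC6 hits run under conditions tuned for TRPC6 not TRPC4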
# TRPC6 inh conf: confirmation of mouse TRPC6 inhibitors | shares compounds with TRPC6 inhibitor | HEK293-TRPC6, membrane potential dye, ACh-evoked depolarization | inhibition, % at 10 µM | 3,300 compounds, 43% hits;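 active = fluorescence ratio falls more than 5 SD below the full-stimulation control mean, in both duplicate runs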;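 also: integrated fluorescence ratio of peak minus minimum over baseline after agonist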
# TRPC6 act confirm: confirmation of mouse TRPC6 activators | shares compounds with TRPC6 inhibitor | HEK293-TRPC6 membrane potential dye fluorescence, FDSS | activation, % at 10 µM | 2,800 compounds, 11% hits;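 active = ratio signal rise beyond 5 SD above unstimulated control wells' mean, seen in both duplicate runs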;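 also: plate controls were buffer EC0 wells for no effect and acetylcholine ECmax response for full effect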
# Numbers without * were called inactive; i = inactive; · = not tested or not shown.
SMILES,TRPC6 activator,Kir21 block,TRPC4 agonist,TRPC4 PAM,TRPC6 inhibitor,TRPC4 inh,HEK293 MPD ctr-2,HEK293 MPD ctr 2-2,TRPC4/MOR mod,TRPC4 ctr inh 2,TRPC6 inh conf,TRPC6 act confirm,others
COc1ccc(-c2csc(N(CCCN(C)C)C(=O)c3ccc(F)cc3)n2)cc1,i,-1.4,i,i,i,i,·,·,·,·,·,·,
CCOC(=O)c1c(C)[nH]c(C(=O)OCC(=O)NC2(C#N)CCCCC2)c1C,i,-1.3,i,i,i,i,·,·,·,·,·,·,
CCOC(=O)C1=C(C)OC(N)=C(C#N)C1c1cc2c(cc1Br)OCO2 (stereo unspecified),i,-1.3,i,i,-5.2*,i,i,i,i,i,i,i,
COc1ccc(-c2noc(CCC(=O)NCC3CCCO3)n2)cc1OC (stereo unspecified),i,-0.86,i,i,i,i,·,·,·,·,·,·,
O=C(NCc1ccco1)c1cc2cc3ccc(Cl)cc3nc2o1,i,-0.69,i,i,i,i,·,·,·,·,·,·,
O=C(Nc1ccccc1N1CCOCC1)c1cccnc1Cl,i,0.04,i,i,i,i,·,·,·,·,·,·,
Cc1ccc(C)c(NC(=O)C(NCC(C)(C)N2CCOCC2)c2ccccc2)c1 (stereo unspecified),i,-2.2,i,i,-6.7*,i,·,·,·,·,i,·,TRPC4 sel inh 2=i;TRPC4 spec=5.2%*;HEK293 MPD ctr 2-1=i;HEK293 MPD ctr-1=7.3%*
CC(=O)CCc1ccc(OCCCCN2CCC(Cc3ccccc3)CC2)cc1,i,-1.4,i,i,-8.4*,i,i,i,i,70%*,46%*,·,
O=[N+]([O-])c1cc(-c2ccc(/C=N\n3cnnc3)o2)cc([N+](=O)[O-])c1,i,0.56,i,i,-6.2*,i,-234%*,63%*,-34%*,42%*,i,i,
Cn1ncc(Br)c1NC(=O)CSc1ccc(Cl)cc1,i,-2.4,i,i,i,i,·,·,·,·,·,·,
CN(C)CCCN1c2ccccc2Sc2ccccc21,i,-2.1,i,i,-6.4*,i,i,i,i,58%*,44%*,i,
Cc1ccn2c(Nc3ccccc3C)c(-c3cccnc3)nc2c1,i,-0.57,i,i,-5.7*,i,-166%*,i,-32%*,77%*,46%*,i,
CCOC(=O)c1c(CN(CC)CC)n(C)c2cc(Br)c(O)cc12,i,-0.51,i,i,i,i,·,·,·,·,·,·,
O=C(COc1ccc(F)cc1Br)N1CCN(c2ncccn2)CC1,i,-0.04,i,i,i,i,·,·,·,·,·,·,
COc1ccccc1OCCn1ccnc1,i,0.75,i,i,i,i,·,·,·,·,·,·,
Cn1cc(CN2CCN(c3ccccc3)CC2)c2ccccc21,i,-2.2,i,i,-5.5*,i,i,i,12%*,43%*,i,i,
COc1ccccc1CNC(=O)C1CCN(Cc2nc(-c3cccc(Cl)c3)oc2C)CC1,i,0.91,i,i,-9.5*,i,115%*,i,15%*,97%*,i,·,
Oc1ccc(Cl)cc1Cc1cc(Cl)ccc1O,i,-6*,i,i,-5.1*,i,i,69%*,-12%*,63%*,66%*,i,
O=C(CSc1ncccn1)N1CCN(C(c2ccccc2)c2ccccc2)CC1,i,-0.11,i,i,-7.9*,i,·,·,·,·,76%*,·,TRPC4 sel inh 2=i;TRPC4 spec=1.9%*;HEK293 MPD ctr 2-1=i;HEK293 MPD ctr-1=1.4%*
CC1CC1C(=O)OCc1cc(=O)n2cc(Br)ccc2n1 (stereo unspecified),i,-0.26,i,i,i,i,·,·,·,·,·,·,
COc1cc(/C=N/NC(=O)CNC(=O)c2ccccc2)ccc1OC(=O)c1cccs1,13*,-2.9,i,i,-7.6*,i,i,i,i,i,i,82%*,
CC(C)Sc1n[nH]c(=O)n1-c1ccccc1,i,0.03,i,i,i,i,·,·,·,·,·,·,
OCC1(CCc2ccccc2)CCN(Cc2c(F)ccc(F)c2F)CC1,i,-0.78,i,i,i,i,·,·,·,·,·,·,
CCN(CC)CCSc1nnc2c3ccccc3n(Cc3ccccc3)c2n1,i,-1.6,i,i,-8.2*,i,·,·,·,·,66%*,i,TRPC4 sel inh 2=21%*;TRPC4 spec=12%*;HEK293 MPD ctr 2-1=i;HEK293 MPD ctr-1=-230%*
CCN(CC)CCNC(=O)c1nn(-c2ccc(C)cc2)c(=O)c2c1c1ccccc1n2C,i,0.48,i,i,-8.9*,i,·,·,·,·,64%*,i,TRPC4 sel inh 2=56%*;TRPC4 spec=-15%*;HEK293 MPD ctr 2-1=i;HEK293 MPD ctr-1=-187%*
CC1CC(C)(C)OC(C[N+]2(C)CCCCC2)O1 (stereo unspecified),i,-0.41,i,i,i,i,·,·,·,·,·,·,
Fc1ccccc1N1CCN(C2CCCN(Cc3ccccc3C(F)(F)F)C2)CC1 (stereo unspecified),i,0.66,i,i,i,i,·,·,·,·,·,·,
COc1cccc(OC)c1OCCCc1c(C)n[nH]c1C,i,0.02,i,i,i,i,·,·,·,·,·,·,
